Experiment [1] addresses T1, Carbonic anhydrase 7 (Homo sapiens, UniProt P43166). Put plainly: Binding affinity to human recombinant CA7 assessed as dissociation rate constant after 30 secs by surface plasmon resonance assay. (In general: In SPR one partner is held on a chip, and binding of the other changes the refractive index at the surface.)
Experiment [2] has as its target T2, Carbonic anhydrase 12 (Homo sapiens, UniProt O43570). Briefly: Binding affinity to human recombinant CA12 catalytic domain assessed as dissociation rate constant after 30 secs by surface plasmon resonance assay.
Experiment [3] addresses T2, Carbonic anhydrase 12. Briefly: Binding affinity to human recombinant CA12 catalytic domain assessed as association rate constant after 30 secs by surface plasmon resonance assay. The settings on record: read-out: kon (M-1-s-1).
Experiment [4] addresses T1, Carbonic anhydrase 7. Briefly: Binding affinity to human recombinant CA7 assessed as association rate constant after 30 secs by surface plasmon resonance assay. The conditions noted are these: read-out: kon (M-1-s-1).
Experiment [5] addresses T3, Carbonic anhydrase 2 (Homo sapiens, UniProt P00918). Put plainly: Binding affinity to human recombinant CA2 expressed in Escherichia coli assessed as association rate constant after 30 secs by surface plasmon resonance assay. The conditions noted are these: read-out: kon (M-1-s-1).
Experiment [6] concerns the target T3, Carbonic anhydrase 2. Briefly: Binding affinity to human recombinant CA2 expressed in Escherichia coli assessed as dissociation rate constant after 30 secs by surface plasmon resonance assay.
Experiment [7] deals with T4, Carbonic anhydrase 13 (Homo sapiens, UniProt Q8N1Q1). Briefly: Binding affinity to human recombinant CA13 assessed as association rate constant after 30 secs by surface plasmon resonance assay. The settings on record: read-out: kon (M-1-s-1).
Experiment [8] concerns the target T4, Carbonic anhydrase 13. Put plainly: Binding affinity to human recombinant CA13 assessed as dissociation rate constant after 30 secs by surface plasmon resonance assay.
Experiment [9] has as its target T5, Carbonic anhydrase 1 (Homo sapiens, UniProt P00915). Put plainly: Binding affinity to human recombinant CA1 expressed in Escherichia coli assessed as association rate constant after 30 secs by surface plasmon resonance assay. In a few lines: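 Full-length enzyme amine-coupled to a carboxymethyl-dextran chip (75 µg/mL in 10 mM sodium acetate pH 5, about 6000 RU). SPR at 25 °C in PBST pH 7.4 with 2% DMSO. Ligands injected as 2-fold series, 15.6–2000 nM, at 30 or 90 µL/min. Association 30 s, dissociation 180 s. Regeneration with 200 µM sulphanilamide. ka from non-linear fit to a one-step binding model with mass transport.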

The target in experiment [10] is T5, Carbonic anhydrase 1. Put plainly: Binding affinity to human recombinant CA1 expressed in Escherichia coli assessed as dissociation rate constant after 30 secs by surface plasmon resonance assay. A digest of the protocol:
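CA I immobilized by amine coupling (75 µg mL−1 in 10 mM sodium acetate, pH 5) to about 6000 RU. SPR run at 25 °C in PBST with 2 % DMSO, pH 7.4. Ligand given as 2-fold series, 15.6–2000 nM, at 30 or 90 µL min−1. Association 30 s, dissociation 180 s; sulphanilamide 200 µM regeneration where needed. kd from non-linear fit to one-step binding with mass transport.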

T4 sequence (Q8N1Q1 whole entry): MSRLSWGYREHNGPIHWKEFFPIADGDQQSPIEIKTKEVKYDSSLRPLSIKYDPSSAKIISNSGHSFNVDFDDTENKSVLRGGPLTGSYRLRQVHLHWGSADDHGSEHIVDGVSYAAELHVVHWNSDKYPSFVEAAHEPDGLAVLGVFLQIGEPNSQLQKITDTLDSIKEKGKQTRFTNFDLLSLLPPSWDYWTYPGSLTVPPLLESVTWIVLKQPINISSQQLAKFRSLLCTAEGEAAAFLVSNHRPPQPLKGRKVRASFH
T1 sequence (P43166 whole entry, the tested form may be a part): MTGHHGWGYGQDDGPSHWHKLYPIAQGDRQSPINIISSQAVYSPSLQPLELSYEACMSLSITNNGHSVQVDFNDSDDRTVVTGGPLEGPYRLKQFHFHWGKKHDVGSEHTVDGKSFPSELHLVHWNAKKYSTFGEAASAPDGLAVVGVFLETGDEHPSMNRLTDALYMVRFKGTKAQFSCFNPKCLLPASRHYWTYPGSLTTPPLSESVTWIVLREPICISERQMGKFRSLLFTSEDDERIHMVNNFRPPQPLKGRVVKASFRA
T5 sequence (P00915 whole entry): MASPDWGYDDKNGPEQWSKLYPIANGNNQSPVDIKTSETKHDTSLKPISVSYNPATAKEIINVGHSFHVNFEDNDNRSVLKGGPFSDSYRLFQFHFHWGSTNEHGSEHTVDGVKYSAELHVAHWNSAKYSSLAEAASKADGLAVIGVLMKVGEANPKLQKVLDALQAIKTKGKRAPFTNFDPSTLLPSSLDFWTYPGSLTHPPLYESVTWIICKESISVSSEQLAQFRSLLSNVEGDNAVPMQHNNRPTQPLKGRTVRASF
T2 sequence (O43570 whole entry, the tested form may be a part): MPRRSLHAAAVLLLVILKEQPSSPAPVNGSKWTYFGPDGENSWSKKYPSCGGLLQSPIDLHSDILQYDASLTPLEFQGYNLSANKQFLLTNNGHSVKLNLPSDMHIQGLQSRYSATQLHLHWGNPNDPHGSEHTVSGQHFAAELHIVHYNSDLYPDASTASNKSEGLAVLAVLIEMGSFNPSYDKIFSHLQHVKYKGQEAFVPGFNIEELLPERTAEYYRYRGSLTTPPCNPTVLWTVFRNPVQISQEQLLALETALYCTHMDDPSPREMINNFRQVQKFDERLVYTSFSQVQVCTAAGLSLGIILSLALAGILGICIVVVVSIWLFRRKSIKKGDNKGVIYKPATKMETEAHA

For the compound `CCCSc1c(F)c(F)c(S(N)(=O)=O)c(NC2CCCCCCC2)c1F` [carbonic anhydrase (CA) inhibitors, benzenesulphonamide ligand, 12], the koff on Carbonic anhydrase 7 [1] came out at 0.01 s⁻¹; on Carbonic anhydrase 12 [2], 0.05 s⁻¹. Further, the figures for the kon on Carbonic anhydrase 12 [3] and at Carbonic anhydrase 7 [4] were 130000 M⁻¹ s⁻¹ and 20000 M⁻¹ s⁻¹, respectively.
With `CCCS(=O)(=O)c1c(F)c(F)c(S(N)(=O)=O)c(F)c1NC1CCCCCCC1` [carbonic anhydrase (CA) inhibitors, benzenesulphonamide ligand, 13], the koff at Carbonic anhydrase 7 [1] was determined as 0.002 s⁻¹; on Carbonic anhydrase 2 [6], 0.0087 s⁻¹; on Carbonic anhydrase 13 [8], 0.0079 s⁻¹. Also, the figures for the kon on Carbonic anhydrase 2 [5], on Carbonic anhydrase 13 [7] and on Carbonic anhydrase 7 [4] were 86000 M⁻¹ s⁻¹, 510000 M⁻¹ s⁻¹ and 49000 M⁻¹ s⁻¹, respectively.
Take `CNc1c(F)c(S(N)(=O)=O)c(F)c(F)c1S(=O)(=O)CCc1ccccc1` [carbonic anhydrase (CA) inhibitors, benzenesulphonamide ligand, 14]: the koff on Carbonic anhydrase 7 [1] came to 0.013 s⁻¹; on Carbonic anhydrase 2 [6], 0.0082 s⁻¹; on Carbonic anhydrase 12 [2] it was 0.14 s⁻¹; at Carbonic anhydrase 1 [10], 0.01 s⁻¹. Also, the kon at Carbonic anhydrase 1 [9] was 390000 M⁻¹ s⁻¹; on Carbonic anhydrase 2 [5], 1.3e+06 M⁻¹ s⁻¹; at Carbonic anhydrase 12 [3], 1.5e+06 M⁻¹ s⁻¹; at Carbonic anhydrase 7 [4], 290000 M⁻¹ s⁻¹.
Take `CC(C)(C)Nc1c(F)c(S(N)(=O)=O)c(F)c(F)c1S(=O)(=O)CCc1ccccc1` [carbonic anhydrase (CA) inhibitors, benzenesulphonamide ligand, 15]: the dissociation rate constant (koff) at Carbonic anhydrase 12 [2] turned out to be 0.011 s⁻¹. Besides, on Carbonic anhydrase 12 [3], the on-rate (kon) stood at 180000 M⁻¹ s⁻¹.
`COc1ccc(CNc2c(F)c(F)c(F)c(F)c2S(N)(=O)=O)cc1` [carbonic anhydrase (CA) inhibitors, benzenesulphonamide ligand, 15]: the koff on Carbonic anhydrase 7 [1] is 0.14 s⁻¹; on Carbonic anhydrase 2 [6], 0.026 s⁻¹; at Carbonic anhydrase 1 [10], 0.0066 s⁻¹; on Carbonic anhydrase 13 [8] it was 0.022 s⁻¹. The on-rate constant (kon) at Carbonic anhydrase 1 [9] came to 110000 M⁻¹ s⁻¹; on Carbonic anhydrase 2 [5], 390000 M⁻¹ s⁻¹; at Carbonic anhydrase 13 [7], 100000 M⁻¹ s⁻¹; on Carbonic anhydrase 7 [4], 30000 M⁻¹ s⁻¹.
`NS(=O)(=O)c1c(F)c(F)c(N2CCCCC2)c(F)c1F` [carbonic anhydrase (CA) inhibitors, benzenesulphonamide ligand, 16]: the off-rate (koff) was 0.071 s⁻¹ at Carbonic anhydrase 7 [1], 0.0093 s⁻¹ at Carbonic anhydrase 2 [6], 0.041 s⁻¹ on Carbonic anhydrase 12 [2] and 0.011 s⁻¹ at Carbonic anhydrase 13 [8]. Also, the kon amounted to 1.4e+06 M⁻¹ s⁻¹ on Carbonic anhydrase 2 [5], 920000 M⁻¹ s⁻¹ on Carbonic anhydrase 13 [7], 880000 M⁻¹ s⁻¹ at Carbonic anhydrase 12 [3] and 2.6e+06 M⁻¹ s⁻¹ at Carbonic anhydrase 7 [4].

What is called koff is a measure of how fast the partners let go of each other. For orientation: kon means a measure of how fast the partners come together.

The record behind these values is BindingDB's records for doi:10.1021/acs.jmedchem.5b01723 (Uppsala University, 2016).
